From ChEMBL document CHEMBL1137333, “Synthesis, radiosynthesis, and biological evaluation of carbon-11 labeled 2beta-carbomethoxy-3beta-(3'-((Z)-2-haloethenyl)phenyl)nortropanes: candidate radioligands for in vivo imaging of the serotonin transporter with positron emission tomography” (J Med Chem, 2006)

Key:
Cynomolgus monkey [1] = experiment: Uptake in anesthetized cynomolgus monkey caudate after 27.5 mins; format: ADME, organism-based, Caudate nucleus; details: in vivo
Method in brief: (§1)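 Baseline microPET (Concorde P4) regional brain time-activity curves in anesthetized cynomolgus monkey following injection of the [11C]-labelled tracer, with radioactivity followed over the scan.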

Cynomolgus monkey [2] = experiment: Uptake in anesthetized cynomolgus monkey midbrain after 6.5 mins; format: ADME, organism-based; details: in vivo
Method in brief: (§2)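 Baseline microPET scan (P4 scanner) of anesthetized cynomolgus monkeys after injection of the carbon-11 labelled nortropane tracer. Two baseline studies were run per tracer. Radioactivity was followed over time in regional brain time-activity curves.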

Cynomolgus monkey [3] = experiment: Uptake in anesthetized cynomolgus monkey cerebellum after 0.5 mins; format: ADME, organism-based; details: in vivo; method in brief: as §1
Cynomolgus monkey [4] = experiment: Uptake in anesthetized cynomolgus monkey thalamus after 65.0 mins; format: ADME, organism-based; details: in vivo
Method in brief: (§3)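 Baseline microPET (Concorde P4) scan in anesthetized cynomolgus monkeys after injection of the carbon-11 labeled tracer, with no chase drug. Regional brain time-activity curves were followed over the scan. Tracer radiochemical purity and specific activity were determined by analytical HPLC at the time of injection.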

Cynomolgus monkey [5] = experiment: Ratio of uptake in midbrain to cerebellum of anesthetized cynomolgus monkey after 105 mins; format: ADME, organism-based; details: in vivo, 1.75 h
Method in brief: (§4)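 Baseline microPET (Concorde P4) in anesthetized cynomolgus monkey after injection of the [11C]-labelled tracer. Regional time-activity curves were taken, and each region's uptake was divided by cerebellum uptake (low-SERT reference) at 65, 85 and 105 min postinjection.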

Cynomolgus monkey [6] = experiment: Ratio of uptake in medulla to cerebellum of anesthetized cynomolgus monkey after 85 mins; format: ADME, organism-based; details: in vivo; method in brief: as §4
Cynomolgus monkey [7] = experiment: Uptake in anesthetized cynomolgus monkey occipital after 12.5 mins; format: ADME, organism-based, Macaca mulatta, Occipital cortex; details: rhesus monkey, in vivo; method in brief: as §2
Cynomolgus monkey [8] = experiment: Uptake in anesthetized cynomolgus monkey medulla after 55.0 mins; format: ADME, organism-based, Medulla of organ; details: in vivo; method in brief: as §2
Cynomolgus monkey [9] = experiment: Uptake in anesthetized cynomolgus monkey putamen after 6.5 mins; format: ADME, organism-based; details: in vivo; method in brief: as §3
Cynomolgus monkey [10] = experiment: Uptake in anesthetized cynomolgus monkey occipital after 2.5 mins; format: ADME, organism-based, Macaca mulatta, Occipital cortex; details: rhesus monkey, in vivo; method in brief: as §2
Cynomolgus monkey [11] = experiment: Ratio of uptake in thalamus to cerebellum of anesthetized cynomolgus monkey after 105 mins; format: ADME, organism-based; details: in vivo, 1.75 h; method in brief: as §4
Cynomolgus monkey [12] = experiment: Ratio of uptake in medulla to cerebellum of anesthetized cynomolgus monkey after 65 mins; format: ADME, organism-based; details: in vivo; method in brief: as §4
Cynomolgus monkey [13] = experiment: Ratio of uptake in thalamus to cerebellum of anesthetized cynomolgus monkey after 65 mins; format: ADME, organism-based; details: in vivo; method in brief: as §4
Cynomolgus monkey [14] = experiment: Uptake in anesthetized cynomolgus monkey putamen after 12.5 mins; format: ADME, organism-based; details: in vivo; method in brief: as §3
Cynomolgus monkey [15] = experiment: Uptake in anesthetized cynomolgus monkey putamen after 15.5 mins; format: ADME, organism-based; details: in vivo; method in brief: as §3
Cynomolgus monkey [16] = experiment: Uptake in anesthetized cynomolgus monkey pons after 95.0 mins; format: ADME, organism-based; details: in vivo; method in brief: as §3
Cynomolgus monkey [17] = experiment: Uptake in anesthetized cynomolgus monkey caudate after 9.5 mins; format: ADME, organism-based, Caudate nucleus; details: in vivo; method in brief: as §1
Cynomolgus monkey [18] = experiment: Ratio of uptake in caudate to cerebellum of anesthetized cynomolgus monkey after 105 mins; format: ADME, organism-based; details: in vivo, 1.75 h; method in brief: as §4
Cynomolgus monkey [19] = experiment: Uptake in anesthetized cynomolgus monkey medulla after 27.5 mins; format: ADME, organism-based, Medulla of organ; details: in vivo; method in brief: as §2
Cynomolgus monkey [20] = experiment: Uptake in anesthetized cynomolgus monkey medulla after 35.0 mins; format: ADME, organism-based, Medulla of organ; details: in vivo; method in brief: as §2
Cynomolgus monkey [21] = experiment: Uptake in anesthetized cynomolgus monkey frontal after 45.0 mins; format: ADME, organism-based, Frontal cortex; details: in vivo, 0.75 h; method in brief: as §2
Cynomolgus monkey [22] = experiment: Uptake in anesthetized cynomolgus monkey putamen after 115.0 mins; format: ADME, organism-based; details: in vivo; method in brief: as §3
Cynomolgus monkey [23] = experiment: Uptake in anesthetized cynomolgus monkey frontal after 35.0 mins; format: ADME, organism-based, Frontal cortex; details: in vivo; method in brief: as §2
Cynomolgus monkey [24] = experiment: Ratio of uptake in occipital to cerebellum of anesthetized cynomolgus monkey after 65 mins; format: ADME, organism-based; details: in vivo; method in brief: as §4
Cynomolgus monkey [25] = experiment: Uptake in anesthetized cynomolgus monkey putamen after 9.5 mins; format: ADME, organism-based; details: in vivo; method in brief: as §3
Cynomolgus monkey [26] = experiment: Uptake in anesthetized cynomolgus monkey occipital after 55.0 mins; format: ADME, organism-based, Occipital cortex; details: in vivo; method in brief: as §2
Cynomolgus monkey [27] = experiment: Ratio of uptake in midbrain to cerebellum of anesthetized cynomolgus monkey after 85 mins; format: ADME, organism-based; details: in vivo; method in brief: as §4
Cynomolgus monkey [28] = experiment: Uptake in anesthetized cynomolgus monkey cerebellum after 45.0 mins; format: ADME, organism-based; details: in vivo, 0.75 h; method in brief: as §1
Cynomolgus monkey [29] = experiment: Uptake in anesthetized cynomolgus monkey caudate after 35.0 mins; format: ADME, organism-based, Caudate nucleus; details: in vivo; method in brief: as §1
Cynomolgus monkey [30] = experiment: Uptake in anesthetized cynomolgus monkey frontal after 15.5 mins; format: ADME, organism-based, Frontal cortex; details: in vivo; method in brief: as §2
Cynomolgus monkey [31] = experiment: Uptake in anesthetized cynomolgus monkey cerebellum after 95.0 mins; format: ADME, organism-based; details: in vivo; method in brief: as §1
Cynomolgus monkey [32] = experiment: Ratio of uptake in pons to cerebellum of anesthetized cynomolgus monkey after 105 mins; format: ADME, organism-based; details: in vivo, 1.75 h; method in brief: as §4
Cynomolgus monkey [33] = experiment: Uptake in anesthetized cynomolgus monkey frontal after 65.0 mins; format: ADME, organism-based, Frontal cortex; details: in vivo; method in brief: as §2
Cynomolgus monkey [34] = experiment: Uptake in anesthetized cynomolgus monkey occipital after 85.0 mins; format: ADME, organism-based, Macaca mulatta, Occipital cortex; details: rhesus monkey, in vivo; method in brief: as §2

[11CH3]OC(=O)[C@@H]1C2CCC(C[C@@H]1c1cccc(/C=C/I)c1)N2 (some centres undefined)
Drug uptake (Cynomolgus monkey [1]): 5.41
Drug uptake (Cynomolgus monkey [2]): 4.97
Drug uptake (Cynomolgus monkey [3]): 0.01
Drug uptake (Cynomolgus monkey [4]): 6.9
Ratio (Cynomolgus monkey [5]): 2.4
Ratio (Cynomolgus monkey [6]): 1.8
Drug uptake (Cynomolgus monkey [7]): 4.52
Drug uptake (Cynomolgus monkey [8]): 7.26
Drug uptake (Cynomolgus monkey [9]): 4.68
Drug uptake (Cynomolgus monkey [10]): 0.85
Ratio (Cynomolgus monkey [11]): 2.1
Ratio (Cynomolgus monkey [12]): 1.6
Ratio (Cynomolgus monkey [13]): 1.6
Drug uptake (Cynomolgus monkey [14]): 5.9
Drug uptake (Cynomolgus monkey [15]): 6.17
Drug uptake (Cynomolgus monkey [16]): 5.84
Drug uptake (Cynomolgus monkey [17]): 4.12
Ratio (Cynomolgus monkey [18]): 1.7
Drug uptake (Cynomolgus monkey [19]): 7.04
Drug uptake (Cynomolgus monkey [20]): 7.36
Drug uptake (Cynomolgus monkey [21]): 4.13
Drug uptake (Cynomolgus monkey [22]): 6.28
Drug uptake (Cynomolgus monkey [23]): 4.13
Ratio (Cynomolgus monkey [24]): 0.9
Drug uptake (Cynomolgus monkey [25]): 5.39
Drug uptake (Cynomolgus monkey [26]): 4.58
Ratio (Cynomolgus monkey [27]): 2
Drug uptake (Cynomolgus monkey [28]): 5.11
Drug uptake (Cynomolgus monkey [29]): 5.74
Drug uptake (Cynomolgus monkey [30]): 3.69
Drug uptake (Cynomolgus monkey [31]): 3.46
Ratio (Cynomolgus monkey [32]): 1.8
Drug uptake (Cynomolgus monkey [33]): 3.9
Drug uptake (Cynomolgus monkey [34]): 4
